Measurements reported in article PMC4980657 (Journal of medicinal chemistry, 2015).
Where two headings read alike, the source gives them in different places.

What was measured:
[1] = biological target: PCP binding site of the NMDA receptor; details: rat brain membranes, cited from earlier work; for Ki: read-out: [3H]TCP Ki; for inhibition (%) of [3H]TCP binding: test ligand at 1.0 μM
[2] = biological target: PCP binding site of the NMDA receptor; details: read-out: Ki vs [3H]1; cited from earlier work
[3] = biological target: PCP binding site of the NMDA receptor; details: mean from two experiments, rat brain membranes; for inhibition (%) of [3H]TCP binding: test ligand at 1.0 μM
Summary of the method: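 Outsourced to a contract lab using rat brain membrane suspensions and [3H]TCP as radioligand. Test ligands were first screened at 1 μM for percent inhibition of [3H]TCP binding. […] Values are the mean of two experiments.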

CN(C(N)=Nc1cccc2ccccc12)c1cccc(I)c1 [compound 3, reference compound]
Ki [1]: 0.0319 µM
inhibition (%) of [3H]TCP binding [1]: 106%

CN(C(=N)Nc1cccc2ccccc12)c1cccc(C(F)(F)F)c1 [compound 7, 1-Methyl-3-(naphthalen-1-yl)-1-(3-(trifluoromethyl)phenyl)guanidine]
Ki [2]: 0.00268 µM
Ki [1]: 0.0183 µM
inhibition (%) of [3H]TCP binding [1]: 107%

CN(C(=N)Nc1cccc2ccccc12)c1cc(C(F)(F)F)ccc1F [compound 13, 1-(6-fluoro-3-(trifluoromethyl)phenyl)-1-methyl-3-(naphthalen-1-yl)guanidine]
Ki ([3]; read-out: [3H]TCP Ki): 0.013 µM
inhibition (%) of [3H]TCP binding [3]: 91.0%

CN(C(=N)Nc1cc(SCF)ccc1Cl)c1cccc(C(F)(F)F)c1 [compound 46, 3-(2-Chloro-5-(fluoromethylthio)phenyl)-1-methyl-1-(3-(trifluoromethyl)phenyl)guanidine]
inhibition (%) of [3H]TCP binding [3]: 57.5%
